Test results taken from ChEMBL document CHEMBL2057112, “Enamino-oxindole HIV protease inhibitors” (Bioorg Med Chem Lett, 2012).

Tests used:
[1] = Inhibition of Human immunodeficiency virus protease M9 mutant expressed in Escherichia coli using ArgGlu(EDANS)SerGlnAsnTyrProIleValGlnLys(DABCYL)Arg as substrate preincubated with compound for 0.5 to 1 min measured by fluorometric analysis at pH 6.5
[2] = Inhibition of Human immunodeficiency virus protease M10 mutant expressed in Escherichia coli using ArgGlu(EDANS)SerGlnAsnTyrProIleValGlnLys(DABCYL)Arg as substrate preincubated with compound for 0.5 to 1 min measured by fluorometric analysis at pH 6.5
[3] = Inhibition of Human immunodeficiency virus protease M8 mutant expressed in Escherichia coli using ArgGlu(EDANS)SerGlnAsnTyrProIleValGlnLys(DABCYL)Arg as substrate preincubated with compound for 0.5 to 1 min measured by fluorometric analysis at pH 6.5
[4] = system: Human immunodeficiency virus 1; assay: Antiviral activity against Human immunodeficiency virus 1 HXB2 expressing protease M9 mutant infected in human MT4 cells after 5 days by MTT assay; assay type: functional, organism-based; conditions: Human immunodeficiency virus 1, HXB2, MT4, 120 h
[5] = Inhibition of wild type Human immunodeficiency virus protease expressed in Escherichia coli using ArgGlu(EDANS)SerGlnAsnTyrProIleValGlnLys(DABCYL)Arg as substrate preincubated with compound for 0.5 to 1 min measured by fluorometric analysis at pH 6.5
[6] = system: Human immunodeficiency virus 1; assay: Antiviral activity against Human immunodeficiency virus 1 HXB2 expressing protease M5 mutant infected in human MT4 cells after 5 days by MTT assay; assay type: functional, organism-based; conditions: Human immunodeficiency virus 1, HXB2, MT4, 120 h
Method in brief: (§1)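 MT-4 cells (AIDS Research and Reference Reagent Program) exposed to 50% tissue culture infective doses (TCID₅₀) of virus with various concentrations of test compound for 5 days. MTT solution then added and absorbance measured. Mutant strains carry 10–17 resistance mutations with phenotypic resistance to marketed PIs; all include I84V except M7. IC₅₀ reported.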

[7] = system: Human immunodeficiency virus 1; assay: Antiviral activity against Human immunodeficiency virus 1 HXB2 expressing wild type protease infected in human MT4 cells after 5 days by MTT assay; assay type: functional, organism-based; conditions: Human immunodeficiency virus 1, HXB2, MT4, 120 h
[8] = system: Human immunodeficiency virus 1; assay: Antiviral activity against Human immunodeficiency virus 1 HXB2 expressing protease M4 mutant infected in human MT4 cells after 5 days by MTT assay; assay type: functional, organism-based; conditions: Human immunodeficiency virus 1, HXB2, MT4, 120 h; method in brief: as §1
[9] = system: Human immunodeficiency virus 1; assay: Antiviral activity against Human immunodeficiency virus 1 HXB2 expressing protease M8 mutant infected in human MT4 cells after 5 days by MTT assay; assay type: functional, organism-based; conditions: Human immunodeficiency virus 1, HXB2, MT4, 120 h
[10] = system: Human immunodeficiency virus 1; assay: Antiviral activity against Human immunodeficiency virus 1 HXB2 expressing protease M3 mutant infected in human MT4 cells after 5 days by MTT assay; assay type: functional, organism-based; conditions: Human immunodeficiency virus 1, HXB2, MT4, 120 h; method in brief: as §1
[11] = system: Human immunodeficiency virus 1; assay: Antiviral activity against Human immunodeficiency virus 1 HXB2 expressing protease M6 mutant infected in human MT4 cells after 5 days by MTT assay; assay type: functional, organism-based; conditions: Human immunodeficiency virus 1, HXB2, MT4, 120 h; method in brief: as §1
[12] = system: Human immunodeficiency virus 1; assay: Antiviral activity against Human immunodeficiency virus 1 HXB2 expressing protease M7 mutant infected in human MT4 cells after 5 days by MTT assay; assay type: functional, organism-based; conditions: Human immunodeficiency virus 1, HXB2, MT4, 120 h; method in brief: as §1
[13] = system: Human immunodeficiency virus 1; assay: Antiviral activity against Human immunodeficiency virus 1 HXB2 expressing protease M10 mutant infected in human MT4 cells after 5 days by MTT assay; assay type: functional, organism-based; conditions: Human immunodeficiency virus 1, HXB2, MT4, 120 h

| SMILES | Ki [1] | Ki [2] | Ki [3] | IC50 [4] | Ki [5] | IC50 [6] | IC50 [7] | IC50 [8] | IC50 [9] | IC50 [10] | IC50 [11] | IC50 [12] | IC50 [13] |
| --- | --- | --- | --- | --- | --- | --- | --- | --- | --- | --- | --- | --- | --- |
| CC(C)CN(C[C@@H](O)[C@H](Cc1ccccc1)NC(=O)O[C@H]1CO[C@H]2OCC[C@H]21)S(=O)(=O)c1ccc(N)cc1 | < 0.3 nM | 1 nM | 0.25 nM | 25 nM | < 0.1 nM | 22 nM | 3 nM | 30 nM | 16 nM | 11 nM | 10 nM | 3.2 nM | 130 nM |
| CC(C)CN(C[C@@H](O)[C@H](Cc1ccccc1)NC(=O)O[C@H]1CO[C@H]2OCC[C@H]21)S(=O)(=O)c1ccc2c(c1)CCN2 | 1.5 nM | 10 nM | 0.63 nM | 190 nM | 0.12 nM | 120 nM | 3.9 nM | 175 nM | 107 nM | 80 nM | 30 nM | 7.5 nM | 1700 nM |
| CC(C)CNC=C1C(=O)Nc2ccc(S(=O)(=O)N(CC(C)C)C[C@@H](O)[C@H](Cc3ccccc3)NC(=O)O[C@H]3CO[C@H]4OCC[C@H]43)cc21 (mixture of isomers) | < 0.3 nM | < 1 nM |  | 9.5 nM | < 0.1 nM | 9 nM | 7.5 nM | 15 nM | 16 nM | 8 nM | 9 nM | 2.1 nM | 33 nM |
| CC(N)=C1C(=O)Nc2ccc(S(=O)(=O)N(CC(C)C)C[C@@H](O)[C@H](Cc3ccccc3)NC(=O)O[C@H]3CO[C@H]4OCC[C@H]43)cc21 (mixture of isomers) | < 0.3 nM | < 1 nM |  | 60 nM | < 0.1 nM | 75 nM | 64 nM | 70 nM | 70 nM | 70 nM | 65 nM | 30 nM | 60 nM |
| CNC(C)=C1C(=O)Nc2ccc(S(=O)(=O)N(CC(C)C)C[C@@H](O)[C@H](Cc3ccccc3)NC(=O)O[C@H]3CO[C@H]4OCC[C@H]43)cc21 (mixture of isomers) | < 0.3 nM | < 1 nM |  | 17 nM | < 0.1 nM | 18 nM | 10 nM | 16 nM | 29 nM | 12 nM | 20 nM | 5 nM | 56 nM |
| CCCCNC=C1C(=O)Nc2ccc(S(=O)(=O)N(CC(C)C)C[C@@H](O)[C@H](Cc3ccccc3)NC(=O)O[C@H]3CO[C@H]4OCC[C@H]43)cc21 (mixture of isomers) | < 0.3 nM | < 1 nM |  | 11 nM | < 0.1 nM | 18 nM | 13 nM | 28 nM | 25 nM | 15 nM | 32 nM | 5 nM | 40 nM |
| CC(C)CN(C[C@@H](O)[C@H](Cc1ccccc1)NC(=O)O[C@H]1CO[C@H]2OCC[C@H]21)S(=O)(=O)c1ccc2c(c1)C(=CNCc1ccccc1)C(=O)N2 (mixture of isomers) | < 0.3 nM | < 1 nM |  |  | < 0.1 nM | 20 nM | 14 nM | 20 nM | 35 nM | 13 nM | 18 nM | 4.1 nM | 30 nM |
| CC(C)CN(C[C@@H](O)[C@H](Cc1ccccc1)NC(=O)O[C@H]1CO[C@H]2OCC[C@H]21)S(=O)(=O)c1ccc2c(c1)C(=CNCCC(C)(C)C)C(=O)N2 (mixture of isomers) | < 0.3 nM | < 1 nM |  |  | < 0.1 nM | 17 nM | 11 nM | 25 nM | 23 nM | 19 nM | 24 nM | 3.2 nM | 32 nM |
| CC(C)CN(C[C@@H](O)[C@H](Cc1ccccc1)NC(=O)O[C@H]1CO[C@H]2OCC[C@H]21)S(=O)(=O)c1ccc2c(c1)C(=CNCC(C)(C)C)C(=O)N2 (mixture of isomers) | < 0.3 nM | < 1 nM |  | 9.5 nM | < 0.1 nM | 7 nM | 4.5 nM | 8.8 nM | 13 nM | 8 nM | 6 nM | 1.5 nM | 27 nM |
| CC(C)CN(C[C@@H](O)[C@H](Cc1ccccc1)NC(=O)O[C@H]1CO[C@H]2OCC[C@H]21)S(=O)(=O)c1ccc2c(c1)C(=CNC1CCC1)C(=O)N2 (mixture of isomers) | < 0.3 nM | 1.2 nM |  | 31 nM | < 0.1 nM | 33 nM | 17 nM | 36 nM | 30 nM | 31 nM | 32 nM | 7 nM | 115 nM |
| COC(=O)N[C@H](C(=O)N[C@@H](Cc1ccccc1)[C@@H](O)CN(Cc1ccc(-c2ccccn2)cc1)NC(=O)[C@@H](NC(=O)OC)C(C)(C)C)C(C)(C)C [ATAZANAVIR] | 84 nM | 171 nM | 2.8 nM | 2500 nM | < 0.1 nM | 280 nM | 3.5 nM | 600 nM | 750 nM | 350 nM | 430 nM | 105 nM | 3300 nM |
